Results reported in ChEMBL document CHEMBL3046177, “Plant growth inhibitory activity of p-hydroxyacetophenones and tremetones from Chilean endemic Baccharis species and some analogous: a comparative study” (J Agric Food Chem, 2002).
Active and inactive are the calls of the source. The rule behind the calls is not given here.

Legend:
Lactuca sativa [1] = test: Phytotoxicity against Lactuca sativa (lettuce) assessed as inhibition of seed respiration during germination after 72 hr; format: functional, organism-based; conditions: read-out: I50
In short: (§1)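 Oxygen uptake of germinating seeds measured polarographically with a Clark-type electrode at 25 °C in a nonilluminated cell over 5 and 10 min, at several compound concentrations. Expressed as percent of control (100%). Three experiments; RI50 from Probit analysis.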

[2] = system: Radical scavenging activity; test: Antioxidant activity assessed as DPPH free radical scavenging activity after 30 min by TLC autographic assay; format: functional; conditions: in the assay text read “spectrophotometric assay” for “TLC autographic assay”; read-out: I50
Lolium multiflorum [3] = test: Phytotoxicity against Lolium multiflorum (Italian ryegrass) assessed as inhibition of shoot development during seeding stage after 120 hr; format: functional, organism-based; conditions: for IC50: read-out: I50
In short: (§2)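 Petri-dish seedling assay on filter paper wetted with test solution (MeOH < 1%), 28 °C in the dark. Coleoptile/hypocotyl and root lengths of all germinated seeds measured after 120 h, then plants dried to constant weight at 40 °C. Three replicates; 50% inhibitory concentrations by Probit analysis of percent inhibition versus concentration.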

Lolium multiflorum [4] = test: Phytotoxicity against Lolium multiflorum (Italian ryegrass) assessed as inhibition of root development during seeding stage after 120 hr; format: functional, organism-based; conditions: for IC50: read-out: I50; in short: as §2
Lactuca sativa [5] = test: Phytotoxicity against Lactuca sativa (lettuce) assessed as inhibition of seed germination after 48 hr; format: functional
In short: (§3)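 Seeds of uniform size on Whatman No.1 filter paper in 85 mm Petri dishes, wetted with 8 or 10 mL deionized water or test solution (MeOH < 1%); controls got matching water/methanol. Sealed, incubated at 28 °C in the dark, scored at 48 h intervals; germination = 1 mm radicle extrusion. Three replicates.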

Lolium multiflorum [6] = test: Phytotoxicity against Lolium multiflorum (Italian ryegrass) assessed as inhibition of seed respiration during germination after 72 hr; format: functional, organism-based; conditions: read-out: I50; in short: as §1
Spinacia oleracea [7] = test: Inhibition of ATP synthesis in Spinacia oleracea (spinach) chloroplasts; format: functional
In short: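 Spinach thylakoids in 100 mM sorbitol, 5 mM MgCl2, 10 mM KCl, 1 mM Na+-tricine, pH 8, with 50 µM methyl viologen as Hill-reaction electron acceptor. Illuminated at 20 °C through 1% CuSO4 filter. ATP synthesis measured titrimetrically.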

Lolium multiflorum [8] = test: Phytotoxicity against Lolium multiflorum (Italian ryegrass) assessed as inhibition of seed germination after 48 hr; format: functional; in short: as §3
Spinacia oleracea [9] = test: Inhibition of H+ uptake in Spinacia oleracea (spinach) chloroplasts; format: functional; conditions: for IC50: read-out: I50
In short: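 Spinach thylakoids (from isolated chloroplasts, in sorbitol/tricine/MgCl2/NaCl buffer, pH 7.8) in 100 mM sorbitol, 5 mM MgCl2, 10 mM KCl, 1 mM Na+-tricine, pH 8, with 50 µM methyl viologen. Illuminated at 20 °C through 1% CuSO4 filter. H+ uptake recorded as pH rise from 8.0 to 8.1 with combination microelectrode on expanded scale.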

Physalis ixocarpa [10] = test: Phytotoxicity against Physalis ixocarpa assessed as inhibition of seed respiration during germination after 72 hr; format: functional, organism-based; conditions: read-out: I50; in short: as §1
Physalis ixocarpa [11] = test: Phytotoxicity against Physalis ixocarpa assessed as inhibition of seed germination after 48 hr; format: functional; in short: as §3
Physalis ixocarpa [12] = test: Phytotoxicity against Physalis ixocarpa assessed as inhibition of shoot development during seeding stage after 120 hr; format: functional, organism-based; conditions: for IC50: read-out: I50; in short: as §2
Trifolium pratense [13] = test: Phytotoxicity against Trifolium pratense (red clover) assessed as inhibition of root development during seeding stage after 120 hr; format: functional, organism-based; conditions: for IC50: read-out: I50; in short: as §2
Trifolium pratense [14] = test: Phytotoxicity against Trifolium pratense (red clover) assessed as inhibition of seed respiration during germination after 72 hr; format: functional, organism-based; conditions: read-out: I50; in short: as §1
Trifolium pratense [15] = test: Phytotoxicity against Trifolium pratense (red clover) assessed as inhibition of seed germination after 48 hr; format: functional; in short: as §3
[16] = Antioxidant activity assessed as inhibition of bleaching of water soluble crocin measured every 5 min by spectrophotometric analysis; format: functional
In short: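 Aqueous mixture of 10 µM crocin, 1 mM t-BuOOH and 0.5 M t-BuOH with serial dilutions of test compound, placed under UV254 light; crocin bleaching (absorbance decrease) and fluorescence emission at 440 and 470 nm followed every 5 min. Three experiments, mean ± SEM.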

Lactuca sativa [17] = test: Phytotoxicity against Lactuca sativa (lettuce) assessed as inhibition of shoot development during seeding stage after 120 hr; format: functional, organism-based; conditions: for IC50: read-out: I50; in short: as §2
Phaseolus vulgaris = test: Inhibition of mitochondrial respiration in Phaseolus vulgaris root mitochondria assessed as reduction of oxygen uptake; format: functional; conditions: read-out: I50
In short: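 Mitochondria from roots of 72 h dark-grown (28 °C) bean seedlings, Percoll-gradient purified, 0.3-0.5 mg protein (Bradford) per run; integrity checked with HCN. Compounds in 0.5% methanol added after a constant state 3 rate with […] was reached. O2 uptake by Clark electrode; control is mitochondria with 0.5% MeOH. Three experiments; I50 by Probit.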

Trifolium pratense [18] = test: Phytotoxicity against Trifolium pratense (red clover) assessed as inhibition of shoot development during seeding stage after 120 hr; format: functional, organism-based; conditions: for IC50: read-out: I50; in short: as §2
Physalis ixocarpa [19] = test: Phytotoxicity against Physalis ixocarpa assessed as inhibition of root development during seeding stage after 120 hr; format: functional, organism-based; conditions: for IC50: read-out: I50; in short: as §2
Lactuca sativa [20] = test: Phytotoxicity against Lactuca sativa (lettuce) assessed as inhibition of root development during seeding stage after 120 hr; format: functional, organism-based; conditions: for IC50: read-out: I50; in short: as §2
Trifolium pratense [21] = test: Increase of root development during seeding stage in Trifolium pratense (red clover) at 50 to 300 uM after 120 hr; format: functional, organism-based; in short: as §2
Trifolium pratense [22] = test: Increase of shoot development during seeding stage in Trifolium pratense (red clover) at 200 uM after 120 hr; format: functional, organism-based; in short: as §2
Trifolium pratense [23] = test: Phytotoxicity against Trifolium pratense (red clover) assessed as inhibition of seed respiration during germination after 24 hr; format: functional, organism-based; in short: as §1
Lactuca sativa [24] = test: Increase of root development during seeding stage in Lactuca sativa (lettuce) at 50 to 300 uM after 120 hr; format: functional, organism-based; in short: as §2
Physalis ixocarpa [25] = test: Phytotoxicity against Physalis ixocarpa assessed as inhibition of seed respiration during germination after 24 hr; format: functional, organism-based; in short: as §1
Lolium multiflorum [26] = test: Phytotoxicity against Lolium multiflorum (Italian ryegrass) assessed as inhibition of seed respiration during germination after 24 hr; format: functional, organism-based; in short: as §1
Lactuca sativa [27] = test: Phytotoxicity against Lactuca sativa (lettuce) assessed as inhibition of seed respiration during germination after 24 hr; format: functional, organism-based; in short: as §1
Lolium multiflorum [28] = test: Phytotoxicity against Lolium multiflorum (Italian ryegrass) assessed as inhibition of seed germination at 500 uM after 48 hr; format: functional; in short: as §3
Physalis ixocarpa [29] = test: Increase of shoot development during seeding stage in Physalis ixocarpa up to 50 uM after 120 hr; format: functional, organism-based; in short: as §2
[30] = system: Lolium multiflorum (ryegrass); test: Phytotoxicity against Lolium multiflorum (ryegrass) assessed as inhibition of seed germination at 500 uM after 48 hr
Lolium multiflorum [31] = test: Increase of seed respiration during germination in Lolium multiflorum (Italian ryegrass)at 30 uM; format: functional, organism-based; in short: as §1
Lolium multiflorum [32] = test: Phytotoxicity against Lolium multiflorum (Italian ryegrass) assessed as inhibition of seed respiration during germination at 300 to 500 uM after 24 hr; format: functional, organism-based; in short: as §1

| SMILES | IC50 (Lactuca sativa [1]) [µM] | IC50 (Lolium multiflorum [3]) [µM] | IC50 (Lolium multiflorum [4]) [µM] | GI50 (Lactuca sativa [5]) | IC50 (Lolium multiflorum [6]) [µM] | inhibition (Spinacia oleracea [7]) | GI50 (Lolium multiflorum [8]) | inhibition (Spinacia oleracea [9]) | IC50 (Spinacia oleracea [9]) [µM] | IC50 (Physalis ixocarpa [10]) [µM] | GI50 (Physalis ixocarpa [11]) | IC50 (Physalis ixocarpa [12]) [µM] | IC50 (Trifolium pratense [13]) [µM] | IC50 (Trifolium pratense [14]) [µM] | GI50 (Trifolium pratense [15]) | inhibition [16] | IC50 (Lactuca sativa [17]) [µM] | IC50 (Phaseolus vulgaris) [µM] | IC50 (Trifolium pratense [18]) [µM] | IC50 (Lactuca sativa [20]) [µM] | further results |
| --- | --- | --- | --- | --- | --- | --- | --- | --- | --- | --- | --- | --- | --- | --- | --- | --- | --- | --- | --- | --- | --- |
| CC(=O)c1ccc2c(c1O)C[C@H](C1(C)CO1)O2 (stereo partly specified) | 11 | 11.2 | 11.9 | 11.5 µM | 18 | Dose-dependent effect | 10.4 µM | Dose-dependent effect | 13.8 | 15.8 | 8.7 µM | 7.7 | 7.1 | 10.1 | 7.1 µM | Active | 10.5 | 17.1 | 7.2 | 10.9 | IC50 [2]: 30.6 µM; IC50 (Physalis ixocarpa [19]): 9.9 µM |
| CC(=O)c1ccc(Br)cc1 |  |  |  | inactive |  |  | inactive |  |  |  | inactive |  |  |  | inactive |  |  |  |  |  | Activity (Trifolium pratense [21]): Active; Activity (Trifolium pratense [22]): Active; I50 (Trifolium pratense [23]): inactive; Activity (Lactuca sativa [24]): Active; I50 (Lolium multiflorum [3]): inactive; I50 (Lolium multiflorum [4]): inactive; I50 (Physalis ixocarpa [25]): inactive; I50 (Lolium multiflorum [26]): inactive; I50 (Physalis ixocarpa [12]): inactive; I50 (Trifolium pratense [13]): inactive; I50 (Lactuca sativa [17]): inactive; I50 (Lactuca sativa [27]): inactive; I50 (Trifolium pratense [18]): inactive; inhibition at 500 µM (Lolium multiflorum [28]): 30%; Activity (Physalis ixocarpa [29]): Active; inhibition at 500 µM [30]: 30%; I50 (Physalis ixocarpa [19]): inactive; I50 (Lactuca sativa [20]): inactive |
| CC(=O)Oc1ccc(C(C)=O)cc1 [4-(ACETATE)ACETOPHENONE] |  | 77.3 | 75.5 | 41 µM |  |  | 75.3 µM |  |  |  | inactive |  | 221 |  | 233 µM |  | 39.1 |  | 234 | 38.9 | Activity (Trifolium pratense [21]): Active; Activity (Trifolium pratense [22]): Active; I50 (Trifolium pratense [23]): inactive; Activity (Lactuca sativa [24]): Active; I50 (Physalis ixocarpa [25]): inactive; Activity (Lolium multiflorum [31]): Active; I50 (Lolium multiflorum [26]): inactive; I50 (Physalis ixocarpa [12]): inactive; I50 (Lactuca sativa [27]): inactive; Activity (Lolium multiflorum [32]): Active; inhibition at 500 µM (Lolium multiflorum [28]): 30%; Activity (Physalis ixocarpa [29]): Active; inhibition at 500 µM [30]: 30%; I50 (Physalis ixocarpa [19]): inactive |
| C=C(C)[C@H]1Cc2c(ccc(C(C)=O)c2O)O1 [4-HYDROXY TREMETONE] | 27 | 26.2 | 22.3 | 21 µM | 39 | Dose-dependent effect | 25.5 µM | Dose-dependent effect | 20.4 | 28.7 | 16.6 µM | 15.2 | 46.3 | 22 | 17.8 µM | Active | 19 | 45 | 47.6 | 16.7 | IC50 [2]: 53.2 µM; IC50 (Physalis ixocarpa [19]): 12.7 µM |
| CC(=O)c1ccc(O)cc1 [4-HYDROXYACETOPHENONE] | 43 | 17.1 | 19 | 45.3 µM | 41 | Dose-dependent effect | 14.4 µM | Dose-dependent effect | 74.5 | 52.9 | 15 µM | 10.8 | 29.5 | 53 | 28.5 µM | Active | 48.5 | 121 | 34.4 | 45.5 | IC50 (Physalis ixocarpa [19]): 10.8 µM |
